Reference: the EternaBench riboswitch data

Tested on: MS2 coat protein
Assay: apparent Kd, MS2 coat protein; higher = weaker binding; RNA-MaP array; FMN 200 µM where present
In short: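 Two titrations, one without ligand and one with constant ligand, were run with SNAP-549-labelled MS2 coat protein from 0.7 or 1.5 nM, doubling to 3 µM. The targets were designs transcribed by stalled E. coli RNA polymerase on Illumina sequencing-chip clusters, in 100 mM Tris-HCl pH 7.5, 80 mM KCl, 4 mM MgCl2, BSA, DTT, yeast tRNA and Tween-20. The apparent Kd is the median of filtered per-cluster binding-curve fits, with green signal normalised to red-channel RNA signal and control-cluster median Fmax.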

[1] = designed as: OFF switch for flavin mononucleotide, no ligand
[2] = ligand present: flavin mononucleotide, designed as: OFF switch for flavin mononucleotide
[3] = designed as: ON switch for flavin mononucleotide, no ligand
[4] = ligand present: flavin mononucleotide, designed as: ON switch for flavin mononucleotide

| Sequence | apparent Kd [1] [nM] | apparent Kd [2] [nM] | apparent Kd [3] [nM] | apparent Kd [4] [nM] |
| --- | --- | --- | --- | --- |
| CUGCGGUAGGAGAAGGACGGCGGGUUCUUUUCGUACAUGAGGAUCACCCAUGUAGGAUAUCCUACCUCAGGCGGCCUACUACAG | 5.89 | 7.42 | – | – |
| CUAUUGGUAACAGGAUAUAUGAGUCCUACAUGAGGAUCACCCAUGUAGGUGAUCAAACGUGAUUAGUAGAAGGGUUACCAAUAG | – | – | 15.6 | 7.77 |
| CCAUGACAAAGUCAUGGAAUACGAACAUGAGGAUCACCCAUGUAGGAUAUGCUACUCAAAGAGUAGCAGAAGGACAUGUGUCUU | 29.9 | 156 | – | – |
| CAGGGUCGUAUUCAGCCCGUCCACAUGAGGAUCACCCAUGUCAAGGAUAUAGAUUAAAAUACAAGCUAGAAGGUGACGCUGGGU | 14.3 | 42.6 | – | – |
| CCUUUACAUGAGGAUCACCCAUGUCAGGAUAUCCUGUUGUGUUGUCUCGGGCGACACAUGAGCCAGGAGAAGGGACGAAGGGAA | 41.7 | 68.1 | – | – |
| GAUCCGUCCUAGAAGGCCAUCCAACAUGAGGAUCACCCAUGUGCGGACUGGAGGAUAUAGGUGGGAUAGGCCUAGGGCCCGGUC | – | – | 7.43 | 5.55 |
| UCUACAUAAAUUCAUCAAUACAGAAAGGAUAUGAAAUACAUGAGGAUCACCCAUGUUCAUGGGAAUUAGAAGGUUCAAUUAGCC | 133 | 84.6 | – | – |
| ACGCCUCCUGUCAGGAUAUGCAUCGGGCUUCCGCAGCAGAAGGGACAUGAGGAUCACCCAUGUCAAAUAAAAUC | 17.6 | 58.3 | – | – |
| CAGCUCUGAGGAUAUCCACCCUCGUACAUGAGGAUCACCCAUGUUUCCCUCUGGGCUUUCGGAGAAGGCAGGUAUC | 59.1 | 55.3 | – | – |
| AAGAGUAGAGGAUAUAUAUGAAAAGAGUCGAAAGACUCAAAACAUGAGGAUCACCCAUGUAGAAGGCUACUCAA | 17.8 | 21.1 | – | – |
| GUAGCAUACCGAGGAUAUUCAUACCGGAAACGGACAUGAGGAUCACCCAUGUGGCGAAAGCCUUAGGAGAAGGCGGAAUGCUAC | – | – | 16.4 | 12.3 |
| GGCUAGUCAGGAUAUACGAACAUGUCAAAAGACGUGAAGGGACAUGAGGAUCACCCAUGUAGAAGGGACUAGCC | 22.8 | 182 | – | – |
| UUACUACAUGAGGAUCACCCAUGUCAGGAUAUUGUAUAUGCCUUGGAAUACGUGUUUACAAGAAGGGACUAUAU | 24.1 | 25.4 | – | – |
| UGCCGGAGCAGAGGAUAUUACAUGAGGAUCACCCAUGUAUGAACCAAUAGCUGGAAACAGCAAUGUAAGAAGGCUGCUCCGACA | 13.4 | 144 | – | – |
| CUUCGACAUGAGGAUCACCCAUGUCAGGAUAUUGUGUAUCGGGUUUUUUACGGAAAGGCAAGAAGGGAUGUGUG | 29.7 | 24.8 | – | – |
| AAUUAACAUGAGGAUCACCCAUGUGAGGAUAUGGUAUUACUUGGACAGCUAUGAUCUACCAGAAGGCACAUCUA | 24.4 | 44.8 | – | – |
| CGAUCCCUGUAGAAGGGAGCACCGCAAAACGUGAACCGGUCGCACCGGUGCUUAGGAUAUACAUGAGGAUCACCCAUGUAAAGG | 15.3 | 20.2 | – | – |
| UGUGAACAUGAGGAUCACCCAUGUGAGGAUAUACGAGCGUGAGAAAGAUAAAACGAGCGUAGAAGGCACAAGAA | 75.1 | 102 | – | – |
| UCGAACUUUCAUGAAAUUCGCACAUGAGGAUCACCCAUGUACGAGGAUAUGUACUUAAACGGCUAACAGAAGGCGUACUGGGCA | 105 | 71.8 | – | – |
| GCAGCACAGAUUUACAUGAGGAUCACCCAUGUCUAUUAAGAUGAGGAUAUGCUUCGAAUGAUGUUGCAGAAGGCAUUGUGCUGC | – | – | 10.9 | 6.6 |
| GGUACCAACACAGGAUAUGCUUUCCUUUGGGAAGCAGAAGGGUGAAAACAUGAGGAUCACCCAUGUGGUACCGGGCGUGAGCCC | – | – | 534 | 39 |
| CCCACGAAAGUCGAACGAUGUAGCAGAAGGACAAUAACAUGACAUGAGGAUCACCCAUGUGCCAUGUAGGAUAUGCUACAUGGG | 8.24 | 7.14 | – | – |
| GGAUGUCAAAGACAUCCAAUUCGAACAUGAGGAUCACCCAUGUAGGAUAUGCUACUCAAAGAGUAGCAGAAGGACAUGUGCUUU | 36.6 | 183 | – | – |
| GCGAAUAAGUGAGGAUAUACAUAAUUUAUAACUGUAGAAGGCACAAACCUCAAGACAUGAGGAUCACCCAUGUGAAAUAUCGCU | 31 | 81.8 | – | – |
| CACGGUGAUGUAGGAUAUACGCUGGAAUACAGCGUAGAAGGACAUGAGGAUCACCCAUGUAAAGUGUCUCCAAAUAACACCGUG | 32.5 | 90.5 | – | – |
| GGUGGACAUGAGGAUCACCCAUGUGAGGAUAUCGGCUGGCUAGCGGCUGACGGCUGCUCGAGAAGGCGCAUUGU | 65.8 | 84.9 | – | – |
| GUGCAUGUGCGAACUAACCCACAUGAGGAUCACCCAUGUAGGAGAAGGGUCCGGAGGUGCCGUGGACAGGAUAUCCUACGCCUU | 17.5 | 33.2 | – | – |
| AAACUGCCACAUGAGGAUCACCCAUGUAAAUAAAGUAUUUGGAGAAGGGCGAUAGCAAAGCUAUCGCAGGAUAUUCUCAGGCAG | – | – | 20.3 | 15.3 |

| Sequence | apparent Kd [1] [nM] | apparent Kd [2] [nM] | apparent Kd [3] [nM] | apparent Kd [4] [nM] |
| --- | --- | --- | --- | --- |
| AAUUUAAUACAUGAGGAUCACCCAUGUAAUACUUGUAAGAUCAAGGAUAUCAGCUCGAUUAGAGCUGAGAAGGUGAUCACAUGU | – | – | 73.1 | 204 |
| AAAACGUGAGGAUAUGCACCCACCAAGGUUUUUCGGGUACGACAUGAGGAUCACCCAUGUAGAAGGCACGCAAA | 27.6 | 21.2 | – | – |
| AUCGUUGGAGGAUAUGCUUGGAAAAAAAAAAAAAAAAAAAAACAUGAGGAUCACCCAUGUAGAAGGUCAAUGGA | 52.6 | 47.2 | – | – |
| AAUAUGAGCUGGAAUAACCUAGAAACAUGAGGAUCACCCAUGUAGGAUAUCAGCACGAUAAGUGCUGAGAAGGACAACCAGCUC | 14.3 | 15.2 | – | – |
| AAUACUUAGUAAGGAUAUACUAGCGAUUAGCUUGUAGAAGGUACAGUCUUAUGUAUAACAUGUUAACAUGAGGAUCACCCAUGU | – | – | 67.2 | 35.1 |
| GGUACUCAAAGAGUACCAAGACGAACAUGAGGAUCACCCAUGUAGGAUAUGCUACUCAAAGAGUAGCAGAAGGACAUGUGCCUA | 17.1 | 107 | – | – |
| AAAUAGUUAGGAUAUACAUGAGGAUCACCCAUGUAGGGUUCAGUCAUGCAGAAAAUGCGUAGAAGGAACUAUCC | 18.4 | 16.7 | – | – |
| AUGACUCUAGGAUAUUAGCGGGCCUACAUGAGGAUCACCCAUGUCGUGUCGCGGGUAUGCUGAGAAGGAGAGCACA | 14.2 | 17.9 | – | – |
| CUAGCUAUCGGAGGAUAUUCAUACCGGAAACGGACAUGAGGAUCACCCAUGUGGCGAAAGCCAUGGGAGAAGGCCGAUAGCUAG | – | – | 1640 | 133 |
| AAAUUUGACGAAGGAUAUGGAUACAUGAGGAUCACCCAUGUUUAUUUUGUGAUUUUGUUUAAGUACCAGAAGGUCGAAUACAUA | 39 | 63.9 | – | – |
| AUUAUGUUAGGAUAUGCUUAUGGUGGAUAGUCCAAUAUGAUGCAGAAGGGACAUGAGGAUCACCCAUGUACUGA | 24.9 | 27.3 | – | – |
| UGAAAUCAUGUAGGAUAUGCAUGGCGAAGCUACGCAGAAGGACAUGAGGAUCACCCAUGUUAUAGCUACCCGUUACGGUGGCAA | 135 | 155 | – | – |
| CGAUAAAGGUGAGGAUAUGAGAAUAGAAAGAAAUCAGAAGGCACACAUGAGGAUCACCCAUGUGAGUUCUUGAGAUUACAUGGU | 14.9 | 15.1 | – | – |
| UUUUUACGAGGAUAUCGAUUGUGGUACAUGAGGAUCACCCAUGUAUGUGAUAUUGUAUUUCGAGAAGGCGUUCAGU | 19.3 | 17.8 | – | – |
| GUAGCUACAUGAGGAUCACCCAUGUAGGAUAUCGCUAUUGUAAUCAUGAAACAUGAUUACAAUAGCGAGAAGGACGUUAGCUAC | 6.31 | 7.31 | – | – |
| CAAAACAUCUCCGUGUUUGUCGAACAUGAGGAUCACCCAUGUAGAAGGCAUCGCGCGACGCGGGAUGAGGAUAUACGCUGGAUG | 6.18 | 15.3 | – | – |
| AAUUAACUCACAGGAUAUAGCAGAGGUCGAGUGUACUUACAGGCGACGAGGCUAGAAGGGUGACCACAUGAGGAUCACCCAUGU | – | – | 621 | 103 |
| GAUCACUGAGGAUAUACACAGAUACAAAGUAUCUGAGCGUGACAUGAGGAUCACCCAUGUAGAAGGCAGAGGUC | 190 | 769 | – | – |
| CGAGGACAUGAGGAUCACCCAUGUAGCUACAAAAUGCAGCGACAGGAUAUCCUCUGGUUCCCAUAGGAGAAGGGUCAAACCUUG | – | – | 26.8 | 47.5 |
| CACCGUUAAAGAGGAUAUCGUACAUGAGGAUCACCCAUGUAAUAAAUGAGAAUUUCGGAUGUAUGCGAGAAGGCUUAAAUCGGC | 52.9 | 48.3 | – | – |
| GGCUCAUUGACAUUAAUGUGCAGACAGGAUAUCCACCGCGGUUCCUACAUGAGGAUCACCCAUGUGGAGAAGGGUCGCUAAUGG | 16.1 | 43.6 | – | – |
| GUACCUUAUGAGAAGGCGAUCAUGAAACAUGAUCGAGGAUAUCAUGUAAACAUGAGGAUCACCCAUGUAUGGGUAUUAUGGUAG | – | – | 40.8 | 11.3 |
| GCGAAGAACGAGAAGGCCACUACAUGAGGAUCACCCAUGUCGUGGAGUAUUGGAGGAUAUCGAUCGGCGUCUCAUGAGGACAUA | 5.73 | 5.61 | – | – |
| AUCAGCUCGUCAGGAUAUACGUCACUGCGUCAGCAGUGUGGUAAGAUCACAUGAGGAUCACCCAUGUAGAAGGGACGAACUGAU | 13.6 | 292 | – | – |
| UGCAUGUAAGGAUAUGCACUGCGCGAGCCUGACUCGCAAAGGCAGAAGGUACAUGAGGAUCACCCAUGUGAGAA | 72.6 | 64.6 | – | – |
| AAUGAAUUCGAGAAGGGAGAUGUGGCACUUGUUUCGAAGUUGUGAUCACUCAGGAUAUCGAAACAUGAGGAUCACCCAUGUAAA | – | – | 273 | 17.5 |
| GUGCUCGUGUAAGGAUAUGCAGCCGUUUCGGCUGCAGAAGGUACUAUAAUACAUGAGGAUCACCCAUGUCUCUAUAAUUUGGUG | – | – | 148 | 214 |
